Measurements reported in ChEMBL document CHEMBL3297718, “Ultrasound-assisted one-pot four-component synthesis of novel 2-amino-3-cyanopyridine derivatives bearing 5-imidazopyrazole scaffold and their biological broadcast” (Eur J Med Chem, 2014).
In brackets after ≈: the same amount, converted by molar mass.

Columns and labels:
Salmonella typhi = assay: Antimicrobial activity against Salmonella typhi MTCC 98 by broth microdilution method; type: functional, Salmonella enterica subsp. enterica serovar Typhi; settings: Salmonella enterica
Streptococcus pneumoniae = assay: Antimicrobial activity against Streptococcus pneumoniae MTCC 1936 by broth microdilution method; type: functional
Bacillus subtilis = assay: Antimicrobial activity against Bacillus subtilis MTCC 441 by broth microdilution method; type: functional
In short: (§1)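 Broth microdilution following NCCLS. Compounds were diluted in 2% DMSO in water. Fungi were grown in Sabouraud dextrose broth. Inoculum was set to 10⁸ CFU mL⁻¹ by turbidity. A primary serial-dilution screen was followed by a secondary set of lower dilutions for primary actives. Tubes were incubated at 37 °C, with growth noted at 24 and 48 h. MIC was the highest dilution preventing turbidity after spot subculture.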

Vibrio cholerae = assay: Antimicrobial activity against Vibrio cholerae MTCC 3906 by broth microdilution method; type: functional
Escherichia coli = assay: Antimicrobial activity against Escherichia coli MTCC 443 by broth microdilution method; type: functional; in short: as §1
[1] = test system: Mycobacterium tuberculosis; assay: Antitubercular activity against Mycobacterium tuberculosis H37Rv at 250 ug/ml; type: functional
[2] = test system: Mycobacterium tuberculosis; assay: Antitubercular activity against Mycobacterium tuberculosis H37Rv; type: functional
In short: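 M. tuberculosis H37Rv was grown on Lowenstein–Jensen medium with compound at a single concentration of 250, and compared against control tubes of medium alone with the organism. Results are given as % inhibition, and the concentration giving complete inhibition of colonies was taken as the active concentration.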

Candida albicans = assay: Antimicrobial activity against Candida albicans MTCC 227 by broth microdilution method; type: functional; in short: as §1
[3] = Antioxidant activity assessed as ferric ion reducing activity using fe3+-TPTZ at 200 mg/ml measured as ascorbic acid per 100 g sample by FRAP assay; type: physicochemical
In short: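 FRAP assay, modified Benzie–Strain. Reagent combined TPTZ in 40 mM HCl, aqueous FeCl₃·6H₂O and acetate buffer at pH 3.6. Sample solution was mixed with 3 mL reagent and incubated 25 min at 37 °C. Fe(II)–TPTZ absorbance was read at 593 nm against an ascorbic acid standard. Results are given as ascorbic equivalents, mmol/100 g compound.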

Clostridium tetani = assay: Antimicrobial activity against Clostridium tetani MTCC 449 by broth microdilution method; type: functional
Aspergillus fumigatus = assay: Antimicrobial activity against Aspergillus fumigatus MTCC 3008 by broth microdilution method; type: functional; in short: as §1

Row | SMILES | MIC (Salmonella typhi) | MIC (Streptococcus pneumoniae) | MIC (Bacillus subtilis) | MIC (Vibrio cholerae) | MIC (Escherichia coli) | inhibition at 250 µg/mL [1] | MIC [2] | MIC (Candida albicans) | Activity [3] | MIC (Clostridium tetani) | MIC (Aspergillus fumigatus)
1 | Cc1nn(-c2ccccc2)c(-n2ccnc2)c1C=O | 125 µg/mL (≈ 495 µM) | 500 µg/mL (≈ 1980 µM) | 250 µg/mL (≈ 991 µM) | 250 µg/mL (≈ 991 µM) | 100 µg/mL (≈ 396 µM) | 91% | 100 µg/mL (≈ 396 µM) | > 1000 µg/mL | 242.88 mmol | 250 µg/mL (≈ 991 µM) | > 1000 µg/mL
2 | Cc1cn(-c2c(C=O)c(C)nn2-c2ccccc2)cn1 | 200 µg/mL (≈ 751 µM) | 500 µg/mL (≈ 1880 µM) | 100 µg/mL (≈ 376 µM) | 250 µg/mL (≈ 939 µM) | 250 µg/mL (≈ 939 µM) | 65% | – | 250 µg/mL (≈ 939 µM) | 213.24 mmol | 150 µg/mL (≈ 563 µM) | 500 µg/mL (≈ 1880 µM)
3 | Cc1nn(-c2ccccc2)c(-n2ccnc2)c1-c1cc(-c2ccccc2)nc(N)c1C#N | 200 µg/mL (≈ 479 µM) | 250 µg/mL (≈ 599 µM) | 200 µg/mL (≈ 479 µM) | 250 µg/mL (≈ 599 µM) | 250 µg/mL (≈ 599 µM) | 25% | – | 1000 µg/mL (≈ 2400 µM) | 427.08 mmol | 250 µg/mL (≈ 599 µM) | 1000 µg/mL (≈ 2400 µM)
4 | Cc1cn(-c2c(-c3cc(-c4ccccc4)nc(N)c3C#N)c(C)nn2-c2ccccc2)cn1 | 250 µg/mL (≈ 579 µM) | 500 µg/mL (≈ 1160 µM) | 100 µg/mL (≈ 232 µM) | 200 µg/mL (≈ 463 µM) | 200 µg/mL (≈ 463 µM) | 84% | – | > 1000 µg/mL | 401.81 mmol | 500 µg/mL (≈ 1160 µM) | > 1000 µg/mL
5 | Cc1nn(-c2ccccc2)c(-n2ccnc2)c1-c1cc(-c2ccc(-c3ccccc3)cc2)nc(N)c1C#N | 125 µg/mL (≈ 253 µM) | 500 µg/mL (≈ 1010 µM) | 500 µg/mL (≈ 1010 µM) | 500 µg/mL (≈ 1010 µM) | 100 µg/mL (≈ 203 µM) | 45% | – | 500 µg/mL (≈ 1010 µM) | 497.1 mmol | 250 µg/mL (≈ 507 µM) | 500 µg/mL (≈ 1010 µM)
6 | Cc1cn(-c2c(-c3cc(-c4ccc(-c5ccccc5)cc4)nc(N)c3C#N)c(C)nn2-c2ccccc2)cn1 | 200 µg/mL (≈ 394 µM) | 125 µg/mL (≈ 246 µM) | 250 µg/mL (≈ 493 µM) | 100 µg/mL (≈ 197 µM) | 250 µg/mL (≈ 493 µM) | 23% | – | 500 µg/mL (≈ 985 µM) | 495.9 mmol | 250 µg/mL (≈ 493 µM) | 500 µg/mL (≈ 985 µM)
7 | Cc1nn(-c2ccccc2)c(-n2ccnc2)c1-c1cc(-c2ccc(Cl)cc2)nc(N)c1C#N | 200 µg/mL (≈ 443 µM) | 100 µg/mL (≈ 221 µM) | 500 µg/mL (≈ 1110 µM) | 500 µg/mL (≈ 1110 µM) | 62.5 µg/mL (≈ 138 µM) | 16% | – | 1000 µg/mL (≈ 2210 µM) | 490.33 mmol | 500 µg/mL (≈ 1110 µM) | 500 µg/mL (≈ 1110 µM)
8 | Cc1cn(-c2c(-c3cc(-c4ccc(Cl)cc4)nc(N)c3C#N)c(C)nn2-c2ccccc2)cn1 | 250 µg/mL (≈ 537 µM) | 200 µg/mL (≈ 429 µM) | 500 µg/mL (≈ 1070 µM) | 250 µg/mL (≈ 537 µM) | 200 µg/mL (≈ 429 µM) | 22% | – | 1000 µg/mL (≈ 2150 µM) | 404.8 mmol | 500 µg/mL (≈ 1070 µM) | 500 µg/mL (≈ 1070 µM)
9 | Cc1nn(-c2ccccc2)c(-n2ccnc2)c1-c1cc(-c2ccc(Br)cc2)nc(N)c1C#N | 200 µg/mL (≈ 403 µM) | 200 µg/mL (≈ 403 µM) | 200 µg/mL (≈ 403 µM) | 200 µg/mL (≈ 403 µM) | 100 µg/mL (≈ 201 µM) | 37% | – | 500 µg/mL (≈ 1010 µM) | 67.63 mmol | 200 µg/mL (≈ 403 µM) | 500 µg/mL (≈ 1010 µM)
10 | Cc1cn(-c2c(-c3cc(-c4ccc(Br)cc4)nc(N)c3C#N)c(C)nn2-c2ccccc2)cn1 | 500 µg/mL (≈ 980 µM) | 250 µg/mL (≈ 490 µM) | 62.5 µg/mL (≈ 122 µM) | 250 µg/mL (≈ 490 µM) | 500 µg/mL (≈ 980 µM) | 84% | – | 1000 µg/mL (≈ 1960 µM) | 70.61 mmol | 100 µg/mL (≈ 196 µM) | > 1000 µg/mL
11 | Cc1nn(-c2ccccc2)c(-n2ccnc2)c1-c1cc(-c2ccc(F)cc2)nc(N)c1C#N | 500 µg/mL (≈ 1150 µM) | 200 µg/mL (≈ 459 µM) | 200 µg/mL (≈ 459 µM) | 200 µg/mL (≈ 459 µM) | 500 µg/mL (≈ 1150 µM) | 15% | – | 1000 µg/mL (≈ 2300 µM) | 405.2 mmol | 500 µg/mL (≈ 1150 µM) | 1000 µg/mL (≈ 2300 µM)
12 | Cc1cn(-c2c(-c3cc(-c4ccc(F)cc4)nc(N)c3C#N)c(C)nn2-c2ccccc2)cn1 | 250 µg/mL (≈ 556 µM) | 100 µg/mL (≈ 222 µM) | 500 µg/mL (≈ 1110 µM) | 100 µg/mL (≈ 222 µM) | 500 µg/mL (≈ 1110 µM) | 62% | – | > 1000 µg/mL | 392.66 mmol | 250 µg/mL (≈ 556 µM) | 1000 µg/mL (≈ 2220 µM)
